Bioassay records (PubChem)
Hits are enriched below; roughly 3.5% of the tested compounds scored in any of these assays.
RGS4 pot: RGS4 potentiators or activators, primary screen, cell-based, HEK293 M3R inducible RGS4, calcium flux. AID 463111, 2010. B-score at 10 µM. 310,000 tested, 0.92% active. carbachol calcium flux Fluo4; active compounds read low;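 active = B-score of the integrated calcium signal more than 4 SD below the library mean, with starting fluorescence not abnormally high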;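 note: negative B-score means reduced calcium response which marks RGS4 activation or potentiation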
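Material: M3R-expressing HEK293 line, RGS4 induced by doxycycline | Schedule: Overnight RGS4 induction, 30 min dye load 37 °C, 20 min compound RT | Measured by: Fluo4 fluorescence kinetic imaging of calcium | Read-out: Integrated calcium ratio converted to B score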
MrgX1 allo act: positive allosteric modulators of MrgX1, primary screen, HEK293 cells, Fluo-4 calcium flux; B-score at 10 µM; AID 588675, 2011; Mas-related G-protein coupled receptor member X1 (Homo sapiens), Q96LB2; FDSS; active compounds read high; 310,000 tested, 0.63% active;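 active = plate-corrected calcium response at least 3 library SD above typical, normal starting fluorescence, not activating the receptor alone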;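 note: compound read alongside a low EC10 to EC30 dose of BAM8-22 agonist; peak minus trough fluorescence over baseline measured at the second addition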
Target sequence (Q96LB2 whole entry, looked up): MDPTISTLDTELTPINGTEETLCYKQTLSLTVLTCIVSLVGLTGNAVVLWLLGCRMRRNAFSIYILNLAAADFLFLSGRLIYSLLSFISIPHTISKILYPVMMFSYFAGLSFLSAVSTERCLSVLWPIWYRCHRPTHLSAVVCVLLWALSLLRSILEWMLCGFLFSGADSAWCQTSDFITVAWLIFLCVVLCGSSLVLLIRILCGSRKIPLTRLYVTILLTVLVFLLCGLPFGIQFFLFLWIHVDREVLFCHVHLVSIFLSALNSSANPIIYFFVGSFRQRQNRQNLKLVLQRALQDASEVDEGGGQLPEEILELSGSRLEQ
RGS4 inh: RGS4 inhibitors, primary screen, cell-based, HEK293 M3R inducible RGS4, calcium flux; Regulator of G-protein signaling 4 (Homo sapiens), P49798; Fluo-4 calcium flux; active compounds read high; triggered by carbachol at its EC20; B-score at 10 µM; 310,000 tested, 0.45% active;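 active = B-score, a plate-corrected calcium signal, over three deviations above library mean, with baseline fluorescence within five deviations of library mean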;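 note: RGS4 expression induced by doxycycline in cells with stable M3 receptor; B-score is computed from the integrated fluorescence ratio over baseline after carbachol; higher B-score means a larger calcium signal and so more RGS4 inhibition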
Target sequence (P49798 whole entry, looked up): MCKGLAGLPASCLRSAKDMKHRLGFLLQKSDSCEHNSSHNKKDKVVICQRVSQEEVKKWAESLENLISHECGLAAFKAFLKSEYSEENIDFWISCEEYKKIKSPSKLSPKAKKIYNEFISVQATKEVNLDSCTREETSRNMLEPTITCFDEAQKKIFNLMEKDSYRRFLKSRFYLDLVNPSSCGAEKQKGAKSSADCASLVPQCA
MrgX1 antagonist: antagonists of human MrgX1 receptor, primary screen, HEK293 cells, Fluo-4 calcium flux; BAM8-22 antagonism; active compounds read low; 310,000 tested, 1.3% active; Mas-related G-protein coupled receptor member X1 (Homo sapiens), Q96LB2; B-score at 10 µM; AID 588676, 2011;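 active = calcium-response B-score plate-corrected more than 3 library SD below zero, starting fluorescence within 5 deviations, no agonist response on first addition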;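 note: peak minus trough fluorescence over baseline after final BAM8-22 challenge near maximal dose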
MrgX1 ag: agonists of human MrgX1 receptor, primary screen, HEK293 cells, Fluo-4 calcium flux. Mas-related G-protein coupled receptor member X1 (Homo sapiens), Q96LB2. Fluo-4 calcium fluorescence, agonist mode; active compounds read high. B-score at 10 µM. 310,000 tested, 0.44% active;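 active = calcium response B-score plate-corrected fluorescence ratio at least 3 library SD, with starting fluorescence B-score inside 5 SD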
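Test system: Stable human MrgX1 HEK293 cell line | Schedule: Overnight plating before 1 h dye loading | Read-out basis: Baseline-normalised fluorescence change ratio, B-scored | Detection: Kinetic calcium dye fluorescence, Fluo-4 NW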
RGS4 inh valid: enhanced carbachol calcium response, M3R/RGS4 cells, RGS4 inhibitor project, cell-based, validation screen, HEK293 M3R/RGS4, calcium flux; AID 492999, 2010; calcium response, % at 10 µM; shares compounds with RGS4 inh; 1,700 tested, 65% active; carbachol calcium Fluo-4 fluorescence; carbachol added at its EC20; 0 = buffer wells, 100 = carbachol control;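 active = duplicate-averaged calcium response above the buffer-only control mean plus 5 SD of those controls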;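 note: integrated fluorescence ratio F max minus min over baseline F0; higher response in RGS4-induced cells means RGS4 inhibition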
RGS4 uninduced: carbachol calcium response in non-induced M3R cells, confirmation, counter-screen for RGS4 inhibitor project, cell-based, HEK293 M3R; carbachol calcium Fluo-4; submaximal (EC20) carbachol stimulus; buffer wells 0%, carbachol control wells 100%; shares compounds with RGS4 inh; activity (percent), % at 10 µM; 1,900 tested, 20% active; call rule not given here;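 note: RGS4 induction absent so cells express M3R without RGS4; higher means more calcium signal and flags a non-specific hit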
M3R basal Ca ctr: signal in non-induced cells without carbachol, RGS4 inhibitor counter-screen | shares compounds with RGS4 inh | HEK293 M3R/RGS4 non-induced, Fluo-4 calcium, no carbachol; normalised: buffer wells 0%, carbachol wells 100% | calcium response (agonist-mode artifact), % at 10 µM | 1,900 tested, 22% active | AID 493001;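 active = duplicate-averaged calcium rise in uninduced cells above buffer wells' mean plus 5 SD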
An asterisk follows results filed as active; i = inactive; · = no result given.

SMILES | RGS4 pot | MrgX1 allo act | RGS4 inh | MrgX1 antagonist | MrgX1 ag | RGS4 inh valid | RGS4 uninduced | M3R basal Ca ctr
COc1ccc(-n2c(CNc3ccc(C)cc3)nnc2SCc2ccccc2)cc1 | i | i | i | i | i | · | i | i
Cn1c(=O)c2c(-c3ccccc3)n(-n3cnnc3)cc2n(C)c1=O | i | i | 5.4* | i | i | 11%* | i | i
O=C(NCCCc1ccccc1)C1CC1 | i | i | i | i | i | · | · | ·
COc1ccc(OC)c(S(=O)(=O)N2CCCC(C(=O)N3CCOCC3)C2)c1 (stereo not given) | i | i | 4.8* | i | i | i | i | i
C=CCNC(=S)NNc1nc2c(c(=O)[nH]1)C1(CCCC1)Cc1ccccc1-2 | i | i | 9.8* | i | i | 22%* | i | i
C#CCOc1ccc(/C=C2/C(=O)N(c3cccc(C(=O)O)c3)N=C2C)cc1OC | i | i | 6* | i | i | 5.0%* | i | i
CC(C)OC(=O)c1sc2nc(-c3ccccc3)ccc2c1N | i | i | i | i | i | · | · | ·
COc1ccc(S(=O)(=O)NCCC(=O)NCc2ccccc2)cc1 | i | i | i | i | i | i | i | i
COc1cc(CCC(C)=O)ccc1OC(=O)c1c(F)cccc1Cl | i | i | i | i | i | · | · | ·
CC(C)(C)OC(=O)NCCCC[C@@H](C(=O)NCCCCCCCCCCC(=O)N1CCN(C(=O)OC(C)(C)C)CC1)n1cc(CCO)nn1 | · | i | · | i | i | · | · | ·
COc1ccc(C2=NOC(C)(c3nnc(-c4ccc(F)cc4)o3)C2)cc1 (stereo not given) | i | i | i | i | i | · | · | ·
COc1cc2nc(N3CCN(C(=O)OCc4ccccc4)[C@H](C(=O)NC(C)(C)C)C3)nc(N)c2cc1OC | · | i | · | i | i | · | · | ·
O=C(Nc1ccc2c(c1)OCCO2)c1cccnc1Oc1ccccc1 | i | i | 4.7* | i | i | 5.5%* | i | i
CC(C)(Oc1ccc(Cl)cc1)C(=O)N/N=C/c1cn[nH]c1-c1ccccc1 | i | i | 5* | i | i | 26%* | i | i
O=S(=O)(CCc1ccncc1)C1Cc2cccc3cccc1c23 (stereo not given) | i | i | i | i | i | · | · | ·
CCn1c(-c2ccc(N)cc2)nc2ccccc21 | i | i | i | i | i | · | · | ·
O=C(CCN1CCc2ccccc2C(c2ccccc2)C1)c1ccc2c(c1)OCCO2 (stereo not given) | i | i | 15* | i | 43* | 10%* | i | 14%*
COc1ccc(-n2c(CCc3ccccc3)nnc2SCC(=O)c2ccccc2)cc1 | i | i | i | i | i | · | · | ·
CCCn1ncc(CN2CCC(n3nccc3NC(=O)CCc3ccccc3)CC2)c1C | i | i | i | i | i | · | · | ·
COc1ccc(/C=N/n2cc(-c3ccc(OC)cc3)nc2N)cc1 | i | i | 37* | i | i | 24%* | i | i
Cc1cccc(/C(N)=N/OC(=O)COc2ccc(Cl)cc2)c1 | i | i | i | i | i | · | · | ·
CC(=O)Nc1cccc(C(=O)OCC(=O)Nc2ccc(Cl)cn2)c1 | i | i | i | i | i | · | · | ·
CN1C2CCC1CC(NC(=O)c1ccc(Cl)cc1)C2 (stereo not given) | i | i | i | i | i | · | · | ·
COc1ccccc1NC(=O)Cc1noc(CSc2nnc(C)s2)n1 | i | i | i | i | i | · | · | ·
CC1CCCN(c2nc(N(C)c3ccccc3)nc(N)c2[N+](=O)[O-])C1 (stereo not given) | i | i | i | i | i | · | · | ·
SMILES | RGS4 pot | MrgX1 allo act | RGS4 inh | MrgX1 antagonist | MrgX1 ag | RGS4 inh valid | RGS4 uninduced | M3R basal Ca ctr
Cc1nc2ccc(Cl)cc2c(-c2ccccc2Cl)c1CC(=O)O | i | i | i | i | i | · | · | ·
COC(=O)C1=C(C(=O)OC)SC(=C2C(=S)C(C)(C)N(C(=O)CC(C)C)c3ccccc32)S1 | i | i | i | i | i | · | · | ·
O=C(Nc1ccc(Br)cc1)Nc1ccccc1F | i | i | i | i | i | · | · | ·
Nn1c(Nc2ccccc2)nc2sc3c(c2c1=O)CCC3 | i | · | 4.8* | · | · | 14%* | i | i
COC(=O)c1sc2ccccc2c1-n1cccc1C(=O)C(=O)Nc1ccc(OC)cc1 | i | i | i | i | i | · | · | ·
CSc1cccc(CNC(=O)C2CCC(=O)N(CC3CCCCC3)C2)c1 (stereo not given) | i | i | i | i | i | · | · | ·
CN(C)CCN(C(=O)c1ccc(C(=O)c2ccccc2)cc1)c1nc2cc3c(cc2s1)OCO3 | i | i | i | i | i | · | · | ·
CCOc1ccc(C(=O)NCCNC(=O)c2ccc(OCC)cc2)cc1 | i | i | i | i | i | · | · | ·
CC(=O)/C=C1/C(=O)Nc2ccccc21 | i | i | 18* | i | i | 34%* | 44%* | 26%*
Cc1ccc(NCC(=O)N/N=C/c2cccc(Oc3ccccc3)c2)cc1 | i | i | 13* | i | i | 20%* | i | i
Cc1cc(=O)oc2c3c(cc(OCC(=O)N[C@@H](CC(C)C)C(=O)O)c12)OC(C)(C)CC3 | i | i | i | i | i | i | i | i
